In article PMC8799877 (Acta Pharmaceutica Sinica. B, 2021):

Assays:
BRD4(2) = BRD4(2) (Homo sapiens, UniProt O60885); assay: HTRF bromodomain binding assay, BRD4
BRD4(1) = BRD4(1) (Homo sapiens, UniProt O60885); assay: HTRF bromodomain binding assay, BRD4
[1] = system: MV4-11 and RS411 acute leukemia xenograft models; details: 5 mg/kg; cited from earlier work
[2] = MTT cytotoxicity / cell viability in NRCFs; format: cell-based; details: Sprague-Dawley, rat, primary neonatal rat cardiac fibroblasts (NRCFs)
[3] = In vivo pharmacokinetic study; parameters: species or system male Sprague-Dawley rats; details: for CL_F_pred / Vz_F_pred: rats
Summary of the method: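 Male SD rats (n = 3) dosed iv at 2 mg/kg or orally at 10 mg/kg. Plasma separated by centrifugation at 4 °C, 6000 rpm, 8 min, and analysed by LC–MS. Parameters reported as mean ± SD.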

[4] = MTT cytotoxicity / cell viability in NRCMs; format: cell-based; details: Sprague-Dawley, rat, primary neonatal rat cardiac myocytes (NRCMs)
BRD4 = BRD4 (Rattus norvegicus, UniProt A0A8I6A216); assay: Cellular thermal shift assay; format: cell-based; details: NRCFs, 10 μmol/L, 4 h, heated from 43 to 61 °C
NRCFs [5] = assay: Ang II-induced cardiac fibroblast activation; format: cell-based, rat; details: immunofluorescent staining
Summary of the method: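 Treated neonatal rat cardiac fibroblasts fixed in 4% paraformaldehyde overnight, permeabilised with 0.1% Triton X-100 10 min, blocked in 5% BSA 20 min. Anti-α-SMA (1:300) at 4 °C overnight, then Alexa Fluor 488 goat anti-rabbit IgG (1:200) 2 h in the dark, DAPI 15 min. Imaged by laser confocal microscopy; n = 3.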

[6] = system: TGF-β1/Smad2/3 signaling pathway; assay: Ang II-induced TGF-β1/Smad2/3 signaling in NRCFs; format: cell-based, rat; details: pretreatment, Western blot
Summary of the method: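 Fibroblasts from hearts of 1–3-day-old neonatal SD rats: trypsin (0.8 mg/mL, 4 °C overnight), then collagenase II (0.8 mg/mL), 2 h differential plating. Treated cells lysed in RIPA, protein by BCA, 10% SDS-PAGE, nitrocellulose, 5% nonfat milk block 2 h, primary antibodies 4 °C overnight, secondary 1:10,000 2 h, chemiluminescence, densitometry.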

NRCFs [7] = assay: Wound scratch migration assay; format: cell-based, rat; details: C-34 1 μmol/L or JQ1 0.2 μmol/L, Ang II 12 or 24 h
[8] = male, Sprague-Dawley, rat, plasma, iv, 2 mg/kg
[9] = male, Sprague-Dawley, rat, plasma, po, 10 mg/kg

SMILES: O=S(=O)(c1ccccc1Nc1nc(-c2ccc(F)cc2)c2ccccc2n1)N1CCOCC1 [Compound 48]
- IC50 (BRD4(2)): 6.69 ± 0.825 µM

SMILES: N#Cc1ccc(-c2nc(Nc3ccc(S(N)(=O)=O)cc3)nc3ccccc23)cc1 [Compound 30]
- IC50 (BRD4(1)): 0.588 ± 0.024 µM
- IC50 (BRD4(2)): 0.688 ± 0.016 µM

SMILES: O=S(=O)(c1ccc(Nc2nc(-c3ccc(F)cc3)c3ccccc3n2)cc1)N1CCOCC1 [Compound 49]
- IC50 (BRD4(1)): 5.95 ± 0.248 µM
- IC50 (BRD4(2)): 1.33 ± 0.628 µM

SMILES: Cc1ccc(-c2nc(Nc3ccc(S(N)(=O)=O)cc3)nc3ccc(C)cc23)cc1 [Compound 34, 4-((6-Methyl-4-(p-tolyl)quinazolin-2-yl)amino)benzenesulfonamide]
- IC50 (BRD4(2)): 13.6 ± 1.13 µM

SMILES: COC(=O)c1ccc(Nc2nc(-c3ccc(Cl)cc3)c3ccccc3n2)cc1 [Compound 12]
- IC50 (BRD4(2)): 7.05 ± 0.848 µM

SMILES: NS(=O)(=O)c1ccc(CNc2nc(-c3ccc(F)cc3)c3ccccc3n2)cc1 [Compound 46]
- IC50 (BRD4(2)): 6.12 ± 0.258 µM

SMILES: NS(=O)(=O)c1ccc(Nc2nc(-c3cccc4ccccc34)c3ccccc3n2)cc1 [Compound 41, 4-((4-(Naphthalen-1-yl)quinazolin-2-yl)amino)benzenesulfonamide]
- IC50 (BRD4(2)): 4.76 ± 0.678 µM

SMILES: O=C(O)c1ccc(Nc2nc(-c3ccc(Cl)cc3)c3ccccc3n2)cc1 [Compound 13]
- IC50 (BRD4(2)): 3.05 ± 0.484 µM

SMILES: NS(=O)(=O)c1ccc(CCNc2nc(-c3ccc(F)cc3)c3ccccc3n2)cc1 [Compound 47]
- IC50 (BRD4(2)): 18.63 ± 0.047 µM

SMILES: CC(C)c1ccc(Nc2nc(-c3ccc(F)cc3)c3ccccc3n2)cc1 [Compound 45]
- IC50 (BRD4(2)): 5.27 ± 0.367 µM

SMILES: O=C(O)c1ccc(CNc2nc(-c3ccc(F)cc3)c3ccccc3n2)cc1 [Compound 44, 4-(((4-(4-Fluorophenyl)quinazolin-2-yl)amino)methyl)benzoic acid]
- IC50 (BRD4(1)): 5.13 ± 0.626 µM
- IC50 (BRD4(2)): 2.07 ± 0.625 µM

SMILES: Oc1ccc(Nc2nc(-c3ccc(Cl)cc3)c3ccccc3n2)cc1 [Compound 14]
- IC50 (BRD4(2)): 4.31 ± 0.18 µM

SMILES: CC(C)c1ccc(Nc2nc(-c3ccc(Cl)cc3)c3ccccc3n2)cc1 [Compound 17]
- IC50 (BRD4(2)): 12.9 ± 0.947 µM

SMILES: COc1ccc(-c2nc(Nc3ccccc3S(N)(=O)=O)nc3ccccc23)cc1 [Compound 36]
- IC50 (BRD4(2)): 9.91 ± 0.996 µM

SMILES: Cc1ccc(-c2nc(Nc3ccc(S(N)(=O)=O)cc3)nc3ccccc23)cc1 [Compound 33, 4-((4-(p-Tolyl)quinazolin-2-yl)amino)benzenesulfonamide]
- IC50 (BRD4(2)): 3.23 ± 0.089 µM

SMILES: COC(=O)c1ccc(-c2nc(Nc3ccc(S(N)(=O)=O)cc3)nc3ccccc23)cc1 [Compound 38]
- IC50 (BRD4(2)): 5.17 ± 0.614 µM

SMILES: O=S(=O)(c1ccc(Nc2nc(-c3ccc(Cl)cc3)c3ccccc3n2)cc1)N1CCOCC1 [Compound 20]
- IC50 (BRD4(2)): 3.88 ± 0.589 µM

SMILES: Clc1ccc(-c2nc(NCCc3c[nH]c4ccccc34)nc3ccccc23)cc1 [Compound 9]
- IC50 (BRD4(2)): 14.8 ± 1.17 µM

SMILES: CC(C)(CO)Nc1nc(-c2ccc(Cl)cc2)c2ccccc2n1 [Compound 7]
- IC50 (BRD4(2)): 12.4 ± 1.09 µM

SMILES: OCCNc1nc(-c2ccc(Cl)cc2)c2ccccc2n1 [Compound 6]
- IC50 (BRD4(2)): 8.314 ± 0.016 µM

SMILES: Cc1nnc2n1-c1sc(C#Cc3cnn(CCCC#Cc4cccc5c4CN(C4CCC(=O)NC4=O)C5=O)c3)c(Cc3ccccc3)c1COC2 (stereo not drawn) [QCA570]
- tumor regression [1]: complete and long-lasting tumor regression

SMILES: NS(=O)(=O)c1ccc(Nc2nc(-c3ccccc3)c3ccccc3n2)cc1 [Compound 32, 4-((4-Phenylquinazolin-2-yl)amino)benzenesulfonamide]
- IC50 (BRD4(2)): 10.3 ± 1.01 µM

SMILES: NS(=O)(=O)c1ccc(Nc2nc(Nc3ccc(Br)cc3)c3ccccc3n2)cc1 [Compound 52]
- IC50 (BRD4(2)): 9.85 ± 0.993 µM
- fold decrease on potency vs compound 26 (BRD4(2) IC50) (BRD4(2); vs compound 26): ~6 fold

SMILES: NS(=O)(=O)c1ccccc1Nc1nc(-c2ccc(Br)cc2)c2ccccc2n1 [Compound 27]
- IC50 (BRD4(2)): 3.21 ± 0.206 µM

SMILES: NS(=O)(=O)c1ccc(Nc2nc(-c3ccc(Br)cc3)c3ccccc3n2)cc1 [Compound 26]
- IC50 (BRD4(1)): 1.6 ± 0.205 µM
- IC50 (BRD4(2)): 1.63 ± 0.212 µM

SMILES: Clc1ccc(-c2nc(NCc3ccco3)nc3ccccc23)cc1 [Compound 10]
- IC50 (BRD4(2)): 13.3 ± 1.12 µM

SMILES: O=C(c1ccc(Nc2nc(-c3ccc(F)cc3)c3ccccc3n2)cc1)N1CCOCC1 [Compound 50]
- IC50 (BRD4(2)): 3.07 ± 0.584 µM

SMILES: NS(=O)(=O)c1ccc(Nc2nc(-c3ccc(F)cc3)c3ccccc3n2)cc1 [Compound 28]
- IC50 at 24 h [2]: 48.2 ± 1.68 µM
- AUC(0-inf) [3, 8]: 7130 ng·h/mL
- AUC(0-t) [3, 8]: 7100 ng·h/mL
- Cmax [3, 8]: 2820 ng/mL
- MRT last [3, 8]: 3.46 h
- half-life [3, 8]: 3.13 h
- bioavailability ([3]; male, Sprague-Dawley, rat, plasma, oral, 10 mg/kg): 43.1%
- AUC(0-inf) [3, 9]: 15400 ng·h/mL
- AUC(0-t) [3, 9]: 15300 ng·h/mL
- Cmax [3, 9]: 2170 ng/mL
- MRT last [3, 9]: 4.27 h
- Tmax [3, 9]: 2.67 h
- half-life [3, 9]: 1.77 h
- CL_F_pred ([3]; iv 2 mg/kg): 4.67 mL/min/kg
- Vz_F_pred ([3]; iv 2 mg/kg): 1.27 L/kg
- CL_F_pred ([3]; po 10 mg/kg): 12 mL/min/kg
- Vz_F_pred ([3]; po 10 mg/kg): 1.77 L/kg
- IC50 at 24 h [4]: 19.1 ± 1.4 µM
- IC50 (BRD4(1)): 0.286 ± 0.046 µM
- IC50 (BRD4(2)): 0.242 ± 0.049 µM
- BRD4 thermal stabilization (CETSA, Western blot) (BRD4): could efficiently stabilize BRD4 from 43 to 61 °C

SMILES: NS(=O)(=O)c1ccccc1Nc1nc(-c2ccc(F)cc2)c2ccccc2n1 [Compound 29]
- IC50 (BRD4(1)): 0.615 ± 0.127 µM
- IC50 (BRD4(2)): 0.589 ± 0.052 µM

SMILES: O=C(O)c1ccc(Nc2nc(-c3ccc(F)cc3)c3ccccc3n2)cc1 [Compound 43, 4-((4-(4-Fluorophenyl)quinazolin-2-yl)amino)benzoic acid]
- IC50 (BRD4(1)): 4.47 ± 0.361 µM
- IC50 (BRD4(2)): 0.925 ± 0.081 µM

SMILES: Clc1ccc(-c2nc(Nc3ccccc3)nc3ccccc23)cc1 [Compound 15]
- IC50 (BRD4(2)): 10.6 ± 0.367 µM

SMILES: Cc1ccc2nc(Nc3ccc(S(N)(=O)=O)cc3)nc(-c3ccc(Cl)cc3)c2c1 [Compound 25]
- IC50 (BRD4(2)): 12.6 ± 0.307 µM

SMILES: Cc1sc2c(c1C)C(c1ccc(Cl)cc1)=N[C@@H](CC(=O)OC(C)(C)C)c1nnc(C)n1-2 [JQ1]
- α-SMA fluorescence intensity after Ang II stimulation (NRCFs [5]): this effect was reversed
- Ang II-induced upregulation of TGF-β1, p-Smad2 and p-Smad3 [6]: comparable to those by JQ1 treatment
- Ang II-induced cell migration (wound scratch assay) (NRCFs [7]): effectively inhibited the enhanced cell migration induced by Ang II
- BRD4 thermal stabilization (CETSA, Western blot) (BRD4): in close accordance with that obtained for JQ1

SMILES: NS(=O)(=O)c1ccc(Nc2nc(-c3ccc(Cl)cc3)c3ccccc3n2)cc1 [Compound 19]
- IC50 (BRD4(1)): 3.37 ± 0.528 µM
- IC50 (BRD4(2)): 1.53 ± 0.185 µM
- fold more active in comparison to compound 15 (BRD4(2) IC50) (BRD4(2); vs compound 15): about 7 fold

SMILES: NS(=O)(=O)c1ccc(Nc2nc(-c3cccc(Cl)c3)c3ccccc3n2)cc1 [Compound 24]
- IC50 (BRD4(2)): 15.1 ± 1.18 µM

SMILES: CNC(=O)c1ccc(-c2nc(Nc3ccc(S(N)(=O)=O)cc3)nc3ccccc23)cc1 [Compound 37]
- IC50 (BRD4(2)): 3.65 ± 0.562 µM

SMILES: NS(=O)(=O)c1ccc(Nc2nc(-c3ccccc3Cl)c3ccccc3n2)cc1 [Compound 23]
- IC50 (BRD4(2)): 19.7 ± 1.3 µM

SMILES: COc1ccc(-c2nc(Nc3ccc(S(N)(=O)=O)cc3)nc3ccccc23)cc1 [Compound 35, 4-((4-(4-Methoxyphenyl)quinazolin-2-yl)amino)benzenesulfonamide]
- IC50 (BRD4(2)): 8.12 ± 0.084 µM

SMILES: NS(=O)(=O)c1ccc(Nc2nc(-c3ccc(C(F)(F)F)cc3)c3ccccc3n2)cc1 [Compound 31]
- IC50 (BRD4(1)): 0.687 ± 0.054 µM
- IC50 (BRD4(2)): 0.424 ± 0.038 µM

SMILES: COC(=O)c1ccc(-c2nc(Nc3ccccc3S(N)(=O)=O)nc3ccccc23)cc1 [Compound 39]
- IC50 (BRD4(2)): 3.33 ± 0.522 µM

SMILES: Clc1ccc(-c2nc(Nc3ccc(Br)cc3)nc3ccccc23)cc1 [Compound 18]
- IC50 (BRD4(2)): 7.02 ± 0.517 µM

SMILES: Cc1ccc(Nc2nc(-c3ccc(Cl)cc3)c3ccccc3n2)cc1 [Compound 16]
- IC50 (BRD4(2)): 8.62 ± 0.164 µM

SMILES: NS(=O)(=O)c1ccc(Nc2nc(-c3ccc(OCc4ccccc4)cc3)c3ccccc3n2)cc1 [Compound 42, 4-((4-(4-(Benzyloxy)phenyl)quinazolin-2-yl)amino)benzenesulfonamide]
- IC50 (BRD4(2)): > 20 µM

SMILES: NC(=O)CNc1nc(-c2ccc(Cl)cc2)c2ccccc2n1 [Compound 8]
- IC50 (BRD4(2)): 4.55 ± 0.658 µM
- fold more potent than compound 5 (BRD4(2) IC50) (BRD4(2); vs compound 5): about 4 fold

SMILES: NS(=O)(=O)c1cccc(Nc2nc(-c3ccc(Cl)cc3)c3ccccc3n2)c1 [Compound 21]
- IC50 (BRD4(2)): > 20 µM

SMILES: COC(=O)c1cccc(-c2nc(Nc3ccc(S(N)(=O)=O)cc3)nc3ccccc23)c1 [Compound 40]
- IC50 (BRD4(2)): 7.62 ± 0.882 µM

SMILES: COC(=O)c1ccc(CNc2nc(-c3ccc(Cl)cc3)c3ccccc3n2)cc1 [Compound 11]
- IC50 (BRD4(2)): 9.04 ± 0.956 µM
